Consider 15 molecules from ChEMBL document CHEMBL3045158, “Synthesis and antiviral activities of chiral thiourea derivatives containing an alpha-aminophosphonate moiety” (J Agric Food Chem, 2009).

SMILES strings stand for the structures. ≈ marks a conversion by molar mass, not a printed value.

Experiment [1] has as its system Tobacco mosaic virus. Put plainly: Antiviral activity against Tobacco mosaic virus (TMV) in compound treated Nicotiana tabacum L.leaves assessed as protective effect from local lesions at 500 ug/ml measured after 3 to 4 days. It counts as functional. In outline: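 Half-leaf test on same-age N. tabacum L. leaves: compound solution smeared on the left half, solvent on the right as control. Leaves were inoculated 12 h later by brush with TMV at 6 × 10-3 mg/mL on silicon carbide-dusted leaves, then rinsed with water. Local lesions were counted 3–4 days later, three repetitions. Inhibition % = (control lesions − treated lesions)/control lesions × 100.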

Experiment [2] has as its system Tobacco mosaic virus. As to the kind of experiment: Antiviral activity against Tobacco mosaic virus (TMV) in compound treated Nicotiana tabacum L.leaves assessed as curative effect from local lesions at 500 ug/ml measured after 3 to 4 days. Type of experiment: functional.
The test system of experiment [3] is Tobacco mosaic virus. Put plainly: Antiviral activity against Tobacco mosaic virus (TMV) in compound treated Nicotiana tabacum L.leaves assessed as curative effect at 125 ug/ml. Type of experiment: functional.
In experiment [4] the test system is Tobacco mosaic virus. As to the kind of experiment: Antiviral activity against Tobacco mosaic virus (TMV) in compound treated Nicotiana tabacum L.leaves assessed as curative effect at 500 ug/ml. Type of experiment: functional.
The subject of experiment [5] is Tobacco mosaic virus. As to the kind of experiment: Antiviral activity against Tobacco mosaic virus (TMV) in compound treated Nicotiana tabacum L.leaves assessed as curative effect. Type of experiment: functional, organism-based.
For experiment [6], the system named is Tobacco mosaic virus. Put plainly: Antiviral activity against Tobacco mosaic virus (TMV) in compound treated Nicotiana tabacum L.leaves assessed as curative effect at 250 ug/ml. Type of experiment: functional.

Regarding `CCOP(=O)(OCC)C(NC(=S)N[C@@H](C)c1ccccc1)c1ccccc1` (stereo not given in full), the Activity in the experiment on Tobacco mosaic virus [1] amounted to 37.6%; in the experiment with Tobacco mosaic virus [2], 41.8%.
In general, EC50 refers to the midpoint of the concentration-response curve. On to `CCCOP(=O)(OCCC)C(NC(=S)N[C@@H](C)C1CCCCC1)c1ccccc1` (stereo not given in full), for which the Activity with Tobacco mosaic virus [3] is given as 39.1%; in the experiment on Tobacco mosaic virus [4], 54.8%; in the experiment on Tobacco mosaic virus [1], 30.9%; with Tobacco mosaic virus [6], 49%; with Tobacco mosaic virus [2] it was 54.3%. Moreover, the EC50 in the experiment on Tobacco mosaic virus [5] is 240 µg/mL (≈ 544 µM).
For `CCCCOP(=O)(OCCCC)C(NC(=S)N[C@@H](C)C1CCCCC1)c1ccccc1` (stereo not given in full), the Activity with Tobacco mosaic virus [3] is 32.9%; in the experiment on Tobacco mosaic virus [4], 50.4%; with Tobacco mosaic virus [1] it was 36.3%; in the experiment with Tobacco mosaic virus [6], 37.2%; with Tobacco mosaic virus [2], 50.4%. Besides, the EC50 in the experiment with Tobacco mosaic virus [5] is 379 µg/mL (≈ 809 µM).
With `CNCC(=O)N[C@@H](CO)C(=O)N[C@H]1[C@H](O)[C@@H](O)[C@H](n2ccc(N)nc2=O)O[C@@H]1C(N)=O` [NINGNANMYCIN], the Activity worked out at 41.9% with Tobacco mosaic virus [3]; 56.2% with Tobacco mosaic virus [4]; 60.6% in the experiment on Tobacco mosaic virus [1]; 50.7% in the experiment with Tobacco mosaic virus [6]; 56.2% with Tobacco mosaic virus [2]. Further, the EC50 in the experiment on Tobacco mosaic virus [5] was 227 µg/mL (≈ 512 µM).
For the molecule `CCOP(=O)(OCC)C(NC(=S)N[C@H](C)C1CCCCC1)c1ccccc1` (stereo not given in full), the Activity amounted to 33.1% with Tobacco mosaic virus [1] and 40.1% in the experiment on Tobacco mosaic virus [2].
On to `CC(C)OP(=O)(OC(C)C)C(NC(=S)N[C@H](C)c1ccccc1)c1ccccc1` (stereo not given in full), for which the Activity in the experiment with Tobacco mosaic virus [1] worked out at 46.3%; in the experiment on Tobacco mosaic virus [2] it was 34.5%.
Take `CCCOP(=O)(OCCC)C(NC(=S)N[C@H](C)C1CCCCC1)c1ccccc1` (stereo not given in full): the Activity with Tobacco mosaic virus [1] turned out to be 37.9%; in the experiment with Tobacco mosaic virus [2], 40.7%.
For `CCOP(=O)(OCC)C(NC(=S)N[C@H](C)c1ccccc1)c1ccccc1` (stereo not given in full), the Activity in the experiment with Tobacco mosaic virus [1] amounted to 42.6%; with Tobacco mosaic virus [2], 45.2%.
As to `CCOP(=O)(OCC)C(NC(=S)N[C@@H](C)C1CCCCC1)c1ccccc1` (stereo not given in full), the Activity with Tobacco mosaic virus [1] is 36.4%; in the experiment with Tobacco mosaic virus [2], 36.3%.
In the case of `CCCOP(=O)(OCCC)C(NC(=S)N[C@@H](C)c1ccccc1)c1ccccc1` (stereo not given in full), the Activity with Tobacco mosaic virus [3] came out at 30.9%; in the experiment with Tobacco mosaic virus [4], 50.5%; in the experiment on Tobacco mosaic virus [1] it was 42.7%; with Tobacco mosaic virus [6], 37.7%; with Tobacco mosaic virus [2], 50.5%. Moreover, in the experiment on Tobacco mosaic virus [5], the half-maximal effective concentration (EC50) is 400 µg/mL (≈ 920 µM).
`CC(C)OP(=O)(OC(C)C)C(NC(=S)N[C@@H](C)c1ccccc1)c1ccccc1` (stereo not given in full): the Activity amounted to 36.9% with Tobacco mosaic virus [1] and 36.8% in the experiment on Tobacco mosaic virus [2].
With `CC(C)OP(=O)(OC(C)C)C(NC(=S)N[C@@H](C)C1CCCCC1)c1ccccc1` (stereo not given in full), the Activity is on record as 29% in the experiment with Tobacco mosaic virus [3]; 50.4% in the experiment with Tobacco mosaic virus [4]; 36.3% with Tobacco mosaic virus [1]; 36.7% in the experiment with Tobacco mosaic virus [6]; 50.4% in the experiment with Tobacco mosaic virus [2]. Besides, the concentration for a half-maximal effect (EC50) with Tobacco mosaic virus [5] is 413 µg/mL (≈ 938 µM).
Turning to `CCCCOP(=O)(OCCCC)C(NC(=S)N[C@H](C)C1CCCCC1)c1ccccc1` (stereo not given in full), the Activity in the experiment on Tobacco mosaic virus [1] was 33.7%; with Tobacco mosaic virus [2] it was 34.6%.
Turning to `CCCOP(=O)(OCCC)C(NC(=S)N[C@H](C)c1ccccc1)c1ccccc1` (stereo not given in full), the Activity in the experiment with Tobacco mosaic virus [1] came to 45.9%; with Tobacco mosaic virus [2], 41.9%.
Turning to `CC(C)OP(=O)(OC(C)C)C(NC(=S)N[C@H](C)C1CCCCC1)c1ccccc1` (stereo not given in full), the values for the Activity in the experiment with Tobacco mosaic virus [1] and with Tobacco mosaic virus [2] were 33.7% and 34.6%, respectively.
